# Laboratory results taken from publication PMC5115981 (Cancer chemotherapy and pharmacology, 2016).
# How the values were obtained:
# mice = experiment: Single dose IV toxicity study in mice; format: in vivo, mouse; settings: single IV dose 4 mg/kg
# Procedure, shortened: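 Male and female heterozygous Foxn1nu/Foxn1+ mice, 5 per group, fasted overnight. Single 4 mg/kg IV tail-vein dose from a 0.4 mg/mL solution in 10% Solutol HS15 in sterile water (0.01 ml/g), alongside vehicle-treated mice. Body weights and clinical signs followed over 14 days, then necropsy for gross pathology. The dose tested was capped by maximum solubility.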
# [1] = Single dose pharmacokinetics in mice; format: in vivo, mouse; settings: female, heterozygous Foxn1nu/Foxn1+, mouse; for Cmax: mice
# Procedure, shortened: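 Fasted female heterozygous Foxn1nu/Foxn1+ mice, 3 per time point (5–1440 min), received a single dose by one of three routes: 4.0 mg/kg in 10% Solutol HS IV via tail vein; the same formulation by oral gavage; or 30 mg/kg PO in 1% CMC suspension. Vehicle controls were taken at 5 and 1440 min. Sampling: cardiac-puncture EDTA plasma, tissues including brain, and metabolic-cage urine. Analysis by LC-MS/MS with a deuterated internal standard. Group means underwent non-compartmental analysis; […].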
structure (smiles),measurement,setting,value
"COc1ccc(C2=Nn3c(nnc3-c3cc(-c4ccc(Cl)cc4)n[nH]3)SC2C)cc1 (centres unmarked) [UPCDC-10205, 3-(3-(4-chlorophenyl)-1H-pyrazole-5-yl)-6-(4-methoxyphenyl)-7-methyl-7H-[1,2,4]triazolo[3,4-b][1,3,4]thiadiazine]",clinical appearance after single dose,"mice; male and female mice, 14 day observation, 4 mg/kg",not toxic
same,gross pathology upon necropsy after single dose,mice; necropsy after 14 day observation,no gross pathology was detected
same,body weight after single dose,mice; within first 24 h after injection,no apparent weight loss
same,AUC(0-t),"[1]; brain, iv, 4 mg/kg",1730 ng·h/mL
same,Tmax,"[1]; brain, iv, 4 mg/kg",15 min
same,Cmax,"[1]; brain, iv, 4 mg/kg, IV 4 mg/kg in 10% Solutol HS, brain",1640 ng/mL
same,AUC(0-t),"[1]; brain, po, 4 mg/kg",30 ng·h/mL
same,Tmax,"[1]; brain, po, 4 mg/kg",60 min
same,Cmax,"[1]; brain, po, 4 mg/kg, PO 4 mg/kg in 10% Solutol HS, brain",15.4 ng/mL
same,AUC(0-t),"[1]; brain, po, 30 mg/kg",33.4 ng·h/mL
same,Tmax,"[1]; brain, po, 30 mg/kg",5 min
same,Cmax,"[1]; brain, po, 30 mg/kg, PO 30 mg/kg suspension in 1% CMC, brain",49 ng/mL
same,AUC(0-t),"[1]; kidney, iv, 4 mg/kg",3240 ng·h/mL
same,Tmax,"[1]; kidney, iv, 4 mg/kg",5 min
same,Cmax,"[1]; kidney, iv, 4 mg/kg, IV 4 mg/kg in 10% Solutol HS, kidney",4620 ng/mL
same,AUC(0-t),"[1]; kidney, po, 4 mg/kg",428 ng·h/mL
same,Tmax,"[1]; kidney, po, 4 mg/kg",30 min
same,Cmax,"[1]; kidney, po, 4 mg/kg, PO 4 mg/kg in 10% Solutol HS, kidney",308 ng/mL
same,AUC(0-t),"[1]; kidney, po, 30 mg/kg",272 ng·h/mL
same,Tmax,"[1]; kidney, po, 30 mg/kg",5 min
same,Cmax,"[1]; kidney, po, 30 mg/kg, PO 30 mg/kg suspension in 1% CMC, kidney",404 ng/mL
same,AUC(0-t),"[1]; liver, iv, 4 mg/kg",1470 ng·h/mL
same,Tmax,"[1]; liver, iv, 4 mg/kg",30 min
same,Cmax,"[1]; liver, iv, 4 mg/kg, IV 4 mg/kg in 10% Solutol HS, liver",2780 ng/mL
same,AUC(0-t),"[1]; liver, po, 4 mg/kg",300 ng·h/mL
same,Tmax,"[1]; liver, po, 4 mg/kg",5 min
same,Cmax,"[1]; liver, po, 4 mg/kg, PO 4 mg/kg in 10% Solutol HS, liver",220 ng/mL
same,AUC(0-t),"[1]; liver, po, 30 mg/kg",542 ng·h/mL
same,Tmax,"[1]; liver, po, 30 mg/kg",5 min
same,Cmax,"[1]; liver, po, 30 mg/kg, PO 30 mg/kg suspension in 1% CMC, liver",564 ng/mL
same,AUC(0-t),"[1]; lung, iv, 4 mg/kg",2680 ng·h/mL
same,Tmax,"[1]; lung, iv, 4 mg/kg",5 min
same,Cmax,"[1]; lung, iv, 4 mg/kg, IV 4 mg/kg in 10% Solutol HS, lung",4490 ng/mL
same,AUC(0-t),"[1]; lung, po, 4 mg/kg",630 ng·h/mL
same,Tmax,"[1]; lung, po, 4 mg/kg",4.98 min
same,Cmax,"[1]; lung, po, 4 mg/kg, PO 4 mg/kg in 10% Solutol HS, lung",414 ng/mL
same,AUC(0-t),"[1]; lung, po, 30 mg/kg",186 ng·h/mL
same,Tmax,"[1]; lung, po, 30 mg/kg",5 min
same,Cmax,"[1]; lung, po, 30 mg/kg, PO 30 mg/kg suspension in 1% CMC, lung",331 ng/mL
same,AUC(0-t),"[1]; muscle, iv, 4 mg/kg",1630 ng·h/mL
same,Tmax,"[1]; muscle, iv, 4 mg/kg",15 min
same,Cmax,"[1]; muscle, iv, 4 mg/kg, IV 4 mg/kg in 10% Solutol HS, muscle",1900 ng/mL
same,Cmax,"[1]; muscle, po, 4 mg/kg, PO 4 mg/kg in 10% Solutol HS, muscle",51.2 ng/mL
same,AUC(0-t),"[1]; muscle, po, 30 mg/kg",140 ng·h/mL
same,Tmax,"[1]; muscle, po, 30 mg/kg",5 min
same,Cmax,"[1]; muscle, po, 30 mg/kg, PO 30 mg/kg suspension in 1% CMC, muscle",189 ng/mL
same,AUC(0-inf),"[1]; plasma, iv, 4 mg/kg",1020 ng·h/mL
